# In the library only some 2.5% were active in any assay of this set; here they are far more common.
# TCR-CD3 inh = inhibitors of human TCR-CD3 interaction, primary screen, biochemical, fluorescence, TAMRA-labeled TCR probe. T-cell receptor (TCR). actives 0.37% (n = 360,000). inhibition, % at 9.4 µM; in the data active = inhibition above about 19%;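 note: recombinant mutant TCR 2C K166C tagged with TAMRA read by polarization; 0% = receptor in buffer alone and 100% = receptor with positive control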
# rCAG binder = binders of r(CAG) RNA repeats, primary screen, biochemical, fluorescence | r(CAG) RNA repeat, TO-PRO-1 dye displacement fluorescence | inhibition, % at 3 µM | actives 1.3% (n = 370,000) | AID 651821, 2012;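 active = inhibition above the plate cutoff, the mean of all test compounds on that plate plus 3 SD, cut at about 35% in these data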;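 note: 0% = DMSO alone and 100% = 100 µM mitoxantrone as full dye displacement; higher means more dye released from RNA so lower well fluorescence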
# SIAE primary = human SIAE inhibitors, primary screen, biochemical, fluorescence polarization, FP-Rh probe, 1536-well HTS. SIAE FP-Rh probe binding. inhibition, % at 9.66 µM. actives 0.69% (n = 370,000);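 active = inhibition above a cutoff: mean of compounds within the control limits plus 3 SD of those, cut at about 17% in these data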;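 note: 0% = plate median of compound wells and 100% = probe without SIAE protein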
# Target sequence (Q9HAT2 whole entry, looked up): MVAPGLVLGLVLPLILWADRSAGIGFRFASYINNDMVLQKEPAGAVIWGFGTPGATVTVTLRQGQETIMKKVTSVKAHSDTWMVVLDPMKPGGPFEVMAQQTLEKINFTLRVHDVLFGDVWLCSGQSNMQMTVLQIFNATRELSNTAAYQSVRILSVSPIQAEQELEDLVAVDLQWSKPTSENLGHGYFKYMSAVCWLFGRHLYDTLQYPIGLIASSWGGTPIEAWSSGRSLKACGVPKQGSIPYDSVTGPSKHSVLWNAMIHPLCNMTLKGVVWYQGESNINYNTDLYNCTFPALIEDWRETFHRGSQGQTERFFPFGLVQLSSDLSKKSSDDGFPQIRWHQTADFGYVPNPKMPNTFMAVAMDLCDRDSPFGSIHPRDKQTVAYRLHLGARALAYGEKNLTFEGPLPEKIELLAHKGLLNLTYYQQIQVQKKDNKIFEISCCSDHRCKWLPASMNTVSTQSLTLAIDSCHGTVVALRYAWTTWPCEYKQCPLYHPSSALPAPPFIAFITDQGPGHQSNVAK
# HTRA1 inhibitor = HTRA1 serine protease inhibitors, primary screen, biochemical, fluorescence polarization, HTS. actives 0.5% (n = 340,000). recombinant HTRA1, FP-rhodamine activity-based probe. AID 504803, 2011. inhibition, % at 5.96 µM. Q92743; in the data active = inhibition above about 36%;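 note: 0% = enzyme with DMSO and 100% = wells lacking enzyme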
# ABHD4 inh = ABHD4 inhibitors, primary screen, biochemical, fluorescence polarization, mouse. purified mABHD4, FP-Rh probe fluorescence polarization. inhibition, % at 8.92 µM. actives 0.54% (n = 370,000). AID 720543, 2013;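 active = inhibition exceeding the mean over every tested compound plus 3 SD, cut at about 30% in these data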;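 note: 0% = plate median of compound wells and 100% = S159A mutant with DMSO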
#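 Assay system: Wild-type mouse ABHD4 protein | Medium: HEPES pH 7.0 buffer, 150 mM NaCl, 0.01% Pluronic F-127 | Incubation: Enzyme–compound pre-incubation 45 min, then probe 60 min, both 25 °C | Technique: Fluorescence polarization with parallel and perpendicular emission, 525/598 nm | Evaluation: % inhibition of FP-Rh probe binding versus controls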
# mABHD4 conf = ABHD4 inhibitors, retest, confirmation, biochemical, fluorescence polarization, mouse. shares compounds with ABHD4 inh. purified mABHD4, FP-Rh probe fluorescence polarization. inhibition, % at 8.92 µM. actives 55% (n = 1,800);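 active = mean inhibition across replicates above the hit cutoff set in the primary screen, cut at about 30% in these data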;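 note: 0% = wild-type ABHD4 with DMSO and 100% = catalytically dead S159A mutant with DMSO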
# Numbers without * were called inactive; x = not tested or not shown.
SMILES,TCR-CD3 inh,rCAG binder,SIAE primary,HTRA1 inhibitor,ABHD4 inh,mABHD4 conf
CCN=c1scc(C)n1/N=C/c1cc(Br)c(O)c(OC)c1,-4.3,15.9,12.3,21.2,29.7*,32.5*
O=C1c2ccccc2C(=O)c2cc(S(=O)(=O)Nc3ccccc3)ccc21,-1.6,28.2,4.7,8.3,39.9*,53.2*
O=C(CCC1CCCC1)Nc1ccc(C(=O)NCc2cccnc2)cc1,5.0,-2.9,0.9,-0.7,-9.8,x
O=C1CS/C(=C\[N+](=O)[O-])N1c1ccccc1,0.7,17.8,3.6,5.6,31.2*,-1.5
O=C1C2C3C=CC(CO)(O3)C2C(=O)N1c1ccccc1-c1ccccc1 (centres undefined),x,x,x,-9.7,x,x
C/C(=N\Nc1cccc(C(=O)O)c1)c1cc2ccccc2o1,-8.4,19.5,1.3,1.9,32.1*,30.2*
Cc1cc(C(=O)O)ccc1-c1ccc(/C=C2\NC(=O)N(Cc3ccc(F)cc3)C2=O)o1,4.7,7.1,3.7,1.9,29.9*,78.1*
Cc1ccc(COC(=O)c2cc(S(=O)(=O)N3CCCCC3)ccc2N2CCOCC2)cc1,-0.3,0.0,-9.4,-33.8,3.5,x
CCN(Cc1ccccc1)C(=O)COC(=O)c1cc(S(=O)(=O)Nc2ccccc2OC)ccc1O,2.6,13.3,-6.8,3.5,30.9*,43.9*
Oc1c(C=C2N=c3ccccc3=N2)sc(=S)n1C1CCCCC1,5.4,2.4,-8.4,2.2,2.7,x
CCc1cccc(CC)c1N(COC)C(=O)Cn1cnc2ccccc21,1.2,-9.3,1.1,x,-1.9,x
CCOC(=O)C1=NNC(C(=O)c2ccccc2)C1c1ccc(Cl)cc1 (centres undefined),-1.3,1.1,-9.7,-11.3,-9.7,x
O=C(CCNS(=O)(=O)c1ccccc1C(F)(F)F)NNC(=O)C1COc2ccccc2O1 (centres undefined),-2.2,5.4,3.3,-3.5,41.5*,-0.9
C=CCN=c1scc(C)n1/N=C/c1ccc(O)c(O)c1,10.1,1.2,14.5,34.7,40.2*,23.2
O=C(O)CCCN1C(=O)/C(=C\c2ccco2)SC1=S,11.6,7.0,4.1,13.4,30.9*,10.9
CNC[C@@H](CC1CCCCC1)NC[C@H](CC(C)C)NCCc1cccc(C(F)(F)F)c1,-4.8,5.6,-2.7,5.3,31.1*,51.5*
COc1ccc(CCNC(=O)CCCn2c(=O)c3cccn3c3cccnc32)c(OC)c1OC,7.4,-3.1,0.1,7.0,1.5,x
Cc1ccc2[nH]c3c(NCc4ccccc4)ncnc3c2c1,1.1,10.5,24.1*,x,41.2*,20.2
N=c1n(CCN2CCCCC2)c2ccccc2n1CC(=O)c1cccs1,5.5,3.4,1.4,1.9,42.8*,12.7
COc1ccc(NC(=O)Nc2cc(C)cc(C)c2)cn1,-0.4,-10.3,-2.4,-0.3,-3.4,x
CCC(CO)Oc1cc(NCc2ccc(C(C)(C)C)cc2)c2ncn(C(C)C)c2c1 (centres undefined),9.8,-6.8,4.1,13.5,30.0*,33.7*
Cc1ccc(C=Nc2ccc(N(C)C)cc2)o1,8.1,9.4,9.8,52.5*,39.7*,33.5*
C=C(C)C1CC=C(C)/C(=N/NC(=O)c2ccc(NC(=O)c3cccc(C)c3)cc2)C1 (centres undefined),-7.0,4.7,-2.3,-27.3,-4.1,x
C/C(=N\Nc1nc2ccccc2[nH]1)c1ccc(N2CCOCC2)cc1,-1.3,-2.3,4.1,11.7,33.2*,29.6*
O=C(NCCS(=O)(=O)N1CCN(c2ccccc2)CC1)C1CC(=O)N(c2ccccc2)C1 (centres undefined),3.1,3.3,3.4,2.1,5.8,x
Cc1ccc2nc(-c3ccncc3)c(Nc3ccccc3)n2c1,-0.6,-3.6,7.7,-5.3,2.5,x
Cc1nn(Cc2ccccc2)c2c1C(c1cccc(Cl)c1)C(C#N)=C(N)O2 (centres undefined),0.1,11.4,12.8,14.3,54.4*,40.5*
CCCCCCCCCCOC(=O)Cn1c(COc2ccccc2)[n+](C)c2ccccc21,2.5,5.5,0.1,20.4,30.4*,33.1*
COc1ccccc1NC(=O)Nc1nc(C(N)CCc2ccccc2)cs1 (centres undefined),-11.4,21.7,-1.2,x,-10.1,x
